ChEMBL document CHEMBL2434944, “Novel acetamidothiazole derivatives: synthesis and in vitro anticancer evaluation” (Eur J Med Chem, 2013)

What was measured:
CCRF-CEM = assay: Growth inhibition of human CCRF-CEM cells assessed as cell growth at 10^-5 M after 48 hrs by sulforhodamine B assay relative to control; format: functional; conditions: read-out: Activity
Method in brief: (§1)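 NCI-60 single-dose screen at 10^-5 M. Cells grown in RPMI 1640 with 5% FBS and 2 mM L-glutamine, plated at 5,000–40,000 cells/well according to doubling time, and preincubated 24 h at 37°C, 5% CO2. Compound dissolved in DMSO and added. Exposure 48 h. Adherent cells fixed with cold TCA (10% final), suspension cells with 16% final TCA. Read-out is 0.4% SRB staining, dye solubilised in 10 mM Tris, absorbance at 515 nm. Percent growth is calculated against the time-zero plate and untreated control.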

OVCAR-3 = assay: Growth inhibition of human OVCAR3 cells assessed as cell growth at 10^-5 M after 48 hrs by sulforhodamine B assay relative to control; format: functional; conditions: OVCAR-3, 48 h, read-out: Activity; method in brief: as §1
A549 = assay: Growth inhibition of human A549 cells assessed as cell growth at 10^-5 M after 48 hrs by sulforhodamine B assay relative to control; format: functional; conditions: A549, 48 h, read-out: Activity; method in brief: as §1
SF-539 = assay: Growth inhibition of human SF539 cells assessed as cell growth at 10^-5 M after 48 hrs by sulforhodamine B assay relative to control; format: functional; conditions: SF-539, 48 h, read-out: Activity; method in brief: as §1
SNB-75 = assay: Growth inhibition of human SNB75 cells assessed as cell growth at 10^-5 M after 48 hrs by sulforhodamine B assay relative to control; format: functional; conditions: SNB-75, 48 h, read-out: Activity; method in brief: as §1
RXF 393 = assay: Growth inhibition of human RXF393 cells assessed as cell growth at 10^-5 M after 48 hrs by sulforhodamine B assay relative to control; format: functional; conditions: RXF 393, 48 h, read-out: Activity; method in brief: as §1
NCI-H322M = assay: Growth inhibition of human NCI-H322M cells assessed as cell growth at 10^-5 M after 48 hrs by sulforhodamine B assay relative to control; format: functional; conditions: read-out: Activity; method in brief: as §1
NCI-H460 = assay: Growth inhibition of human NCI-H460 cells assessed as cell growth at 10^-5 M after 48 hrs by sulforhodamine B assay relative to control; format: functional; conditions: NCI-H460, 48 h, read-out: Activity; method in brief: as §1
[1] = biological target: Epidermal growth factor receptor (Homo sapiens, UniProt P00533); assay: Inhibition of human EGFR
Epidermal growth factor receptor, sequence (P00533 whole entry): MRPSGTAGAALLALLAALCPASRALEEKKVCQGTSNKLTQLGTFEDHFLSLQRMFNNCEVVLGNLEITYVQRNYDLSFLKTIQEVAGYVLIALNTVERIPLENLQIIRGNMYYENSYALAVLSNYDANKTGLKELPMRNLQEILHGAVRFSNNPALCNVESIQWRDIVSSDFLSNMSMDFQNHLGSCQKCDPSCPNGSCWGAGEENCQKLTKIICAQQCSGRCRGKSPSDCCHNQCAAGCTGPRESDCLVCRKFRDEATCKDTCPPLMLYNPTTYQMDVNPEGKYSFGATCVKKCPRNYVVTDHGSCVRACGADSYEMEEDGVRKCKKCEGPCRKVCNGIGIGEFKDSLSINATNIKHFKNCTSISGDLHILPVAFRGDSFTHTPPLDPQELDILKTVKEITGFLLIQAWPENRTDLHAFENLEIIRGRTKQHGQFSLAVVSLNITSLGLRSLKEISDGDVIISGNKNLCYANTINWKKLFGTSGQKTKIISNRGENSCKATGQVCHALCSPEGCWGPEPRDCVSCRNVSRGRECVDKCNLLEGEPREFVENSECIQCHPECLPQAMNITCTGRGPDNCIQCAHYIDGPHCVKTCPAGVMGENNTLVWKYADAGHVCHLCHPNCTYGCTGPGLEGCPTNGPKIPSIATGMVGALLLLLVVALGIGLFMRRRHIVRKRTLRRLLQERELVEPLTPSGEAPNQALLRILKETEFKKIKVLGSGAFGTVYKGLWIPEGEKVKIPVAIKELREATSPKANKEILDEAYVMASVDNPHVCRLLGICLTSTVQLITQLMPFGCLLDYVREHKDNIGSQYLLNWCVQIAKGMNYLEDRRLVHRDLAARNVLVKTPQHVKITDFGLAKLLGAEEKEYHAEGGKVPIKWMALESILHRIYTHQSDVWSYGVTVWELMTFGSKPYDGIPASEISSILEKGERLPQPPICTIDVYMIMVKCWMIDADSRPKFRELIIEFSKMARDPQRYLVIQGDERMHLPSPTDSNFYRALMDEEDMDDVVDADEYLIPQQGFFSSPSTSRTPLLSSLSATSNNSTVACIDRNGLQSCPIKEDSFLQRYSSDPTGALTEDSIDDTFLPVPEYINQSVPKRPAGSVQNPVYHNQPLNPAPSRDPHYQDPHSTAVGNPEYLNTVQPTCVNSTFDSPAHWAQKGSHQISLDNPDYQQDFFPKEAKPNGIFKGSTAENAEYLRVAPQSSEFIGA

K562 = assay: Growth inhibition of human K562 cells assessed as cell growth at 10^-5 M after 48 hrs by sulforhodamine B assay relative to control; format: functional; conditions: K562, 48 h, read-out: Activity; method in brief: as §1
KM12 = assay: Growth inhibition of human KM12 cells assessed as cell growth at 10^-5 M after 48 hrs by sulforhodamine B assay relative to control; format: functional; conditions: KM12, 48 h, read-out: Activity; method in brief: as §1
NCI-H23 = assay: Growth inhibition of human NCI-H23 cells assessed as cell growth at 10^-5 M after 48 hrs by sulforhodamine B assay relative to control; format: functional; conditions: NCI-H23, 48 h, read-out: Activity; method in brief: as §1
SK-MEL-2 = assay: Growth inhibition of human SK-MEL-2 cells assessed as cell growth at 10^-5 M after 48 hrs by sulforhodamine B assay relative to control; format: functional; conditions: SK-MEL-2, 48 h, read-out: Activity; method in brief: as §1
Vitamin D3 receptor = biological target: T1, Vitamin D3 receptor (Homo sapiens, UniProt P11473); assay: Inhibition of human vitamin D3 receptor
T1 sequence (P11473 whole entry): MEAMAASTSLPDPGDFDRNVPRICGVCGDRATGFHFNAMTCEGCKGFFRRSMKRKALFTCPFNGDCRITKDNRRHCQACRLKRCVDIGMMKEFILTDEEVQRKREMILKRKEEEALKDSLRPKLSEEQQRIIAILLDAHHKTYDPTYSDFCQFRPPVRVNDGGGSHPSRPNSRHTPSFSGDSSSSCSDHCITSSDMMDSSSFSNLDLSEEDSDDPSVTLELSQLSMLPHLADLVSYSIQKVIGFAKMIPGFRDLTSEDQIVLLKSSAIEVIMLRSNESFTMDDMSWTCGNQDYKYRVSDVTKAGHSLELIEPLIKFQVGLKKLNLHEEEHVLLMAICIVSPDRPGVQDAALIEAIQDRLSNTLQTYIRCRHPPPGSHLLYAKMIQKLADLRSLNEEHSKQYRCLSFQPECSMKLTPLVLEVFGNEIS

SN12C = assay: Growth inhibition of human SN12C cells assessed as cell growth at 10^-5 M after 48 hrs by sulforhodamine B assay relative to control; format: functional; conditions: read-out: Activity; method in brief: as §1
UACC-62 = assay: Growth inhibition of human UACC62 cells assessed as cell growth at 10^-5 M after 48 hrs by sulforhodamine B assay relative to control; format: functional; conditions: UACC-62, 48 h, read-out: Activity
Method in brief: (§2)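 NCI-60 single-dose screen, 10^-5 M final. Cells grown in RPMI 1640 with 5% FBS and 2 mM L-glutamine, seeded at 5,000–40,000 cells/well by doubling time. Preincubated 24 h at 37°C, 5% CO2. Compound in DMSO, diluted in medium with gentamicin, then 48 h exposure. Fixed with cold TCA, SRB stained, A515 read. Percent growth vs untreated control, time-zero plate corrected.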

UACC-257 = assay: Growth inhibition of human UACC257 cells assessed as cell growth at 10^-5 M after 48 hrs by sulforhodamine B assay relative to control; format: functional; conditions: UACC-257, 48 h, read-out: Activity; method in brief: as §2
HOP-92 = assay: Growth inhibition of human HOP92 cells assessed as cell growth at 10^-5 M after 48 hrs by sulforhodamine B assay relative to control; format: functional; conditions: HOP-92, 48 h, read-out: Activity; method in brief: as §1
Malme-3M = assay: Growth inhibition of human MALME-3M cells assessed as cell growth at 10^-5 M after 48 hrs by sulforhodamine B assay relative to control; format: functional; conditions: read-out: Activity; method in brief: as §1
TK-10 = assay: Growth inhibition of human TK10 cells assessed as cell growth at 10^-5 M after 48 hrs by sulforhodamine B assay relative to control; format: functional; conditions: TK-10, 48 h, read-out: Activity; method in brief: as §2
SF-295 = assay: Growth inhibition of human SF295 cells assessed as cell growth at 10^-5 M after 48 hrs by sulforhodamine B assay relative to control; format: functional; conditions: SF-295, 48 h, read-out: Activity; method in brief: as §1

SMILES | growth at 10 µM (CCRF-CEM) [%] | growth at 10 µM (OVCAR-3) [%] | growth at 10 µM (A549) [%] | growth at 10 µM (SF-539) [%] | growth at 10 µM (SNB-75) [%] | growth at 10 µM (RXF 393) [%] | growth at 10 µM (NCI-H322M) [%] | growth at 10 µM (NCI-H460) [%] | Ki [1] [µM] | growth at 10 µM (K562) [%] | growth at 10 µM (KM12) [%] | growth at 10 µM (NCI-H23) [%] | growth at 10 µM (SK-MEL-2) [%] | Ki (Vitamin D3 receptor) [µM] | growth at 10 µM (SN12C) [%] | growth at 10 µM (UACC-62) [%] | growth at 10 µM (UACC-257) [%] | growth at 10 µM (HOP-92) [%] | growth at 10 µM (Malme-3M) [%] | growth at 10 µM (TK-10) [%] | further results
Cc1ccc(-c2csc(=N)n2CC(=O)N2CCN(c3ccccc3)CC2)cc1 | 103 | 95.4 | 97.7 | 100 | 95.8 | 97.3 | 99.7 | 105 | 2.97 | 100 | 104 | 101 | 117 | 1.03 | 85.2 | 85.9 | 106 | 69.2 | 118 | 140 | 
N=c1scc(-c2ccc(Cl)cc2)n1CC(=O)N1CCN(c2ccccc2)CC1 | 96.2 | 113 | 84.8 | 100 | 78.4 | 98.8 | 99.8 | 101 | 5.82 | 84.8 | 108 | 98.3 | 79 | 3.07 | 99.8 | 98.1 | 105 | 76.1 | 107 | 87.2 | growth at 10 µM (SF-295): 89.7%
N=c1scc(-c2ccccc2)n1CC(=O)N1CCN(c2ccccc2)CC1 | 95.8 | 109 | 90.3 | 97.2 | 74.6 | 107 | 92.6 | 96.4 | 4.68 | 103 | 104 | 91.7 | 104 | 1.6 | 101 | 93.5 | 108 | 59 | 94.2 | 127 | growth at 10 µM (SF-295): 72.4%
CC(=O)N1CCN(C(=O)Cn2c(-c3ccc(C)cc3)csc2=N)CC1 | 88.2 | 108 | 83.4 | 99.9 | 82.3 | 94.8 | 108 | 103 | 6.09 | 84.3 | 99.4 | 95.7 | 113 | 2.84 | 87.4 | 74.2 | 102 | 60.9 | 121 | 121 | 
CC(=O)N1CCN(C(=O)Cn2c(-c3ccc(Cl)cc3)csc2=N)CC1 | 92.3 | 97.7 | 75.9 | 90.2 | 74.4 | 100 | 90.4 | 101 | 8.58 | 72 | 95.2 | 96.9 | 95.7 | 2.28 | 88.6 | 81.9 | 91 | 82 | 133 | 82.1 | 
Cc1ccc(-c2csc(=N)n2CC(=O)N2CCN(C)CC2)cc1 | 87.1 | 108 | 86.8 | 101 | 73.5 | 93.1 | 104 | 102 | 27.4 | 82.9 | 104 | 93.3 | 108 | 17.1 | 93.2 | 72.6 | 102 | 62.8 | 128 | 129 | growth at 10 µM (SF-295): 83.4%
CC(=O)N1CCN(C(=O)Cn2c(-c3ccccc3)csc2=N)CC1 | 103 | 102 | 96 | 91.6 | 67.7 | 86.3 | 94.4 | 110 | 16.8 | 86.8 | 102 | 98.5 | 108 | 4.66 | 95.8 | 89.6 | 98.5 | 75 | 141 | 138 | 
CN1CCN(C(=O)Cn2c(-c3ccc(Cl)cc3)csc2=N)CC1 | 89.1 | 101 | 90.1 | 100 | 79.5 | 108 | 95.9 | 101 | 15.6 | 73.1 | 98.7 | 100 | 102 | 3.66 | 92.8 | 90.2 | 104 | 77.6 | 99.6 | 85.7 | 
N=c1scc(-c2ccccc2)n1CC(=O)N1CCOCC1 | 98.6 | 97 | 102 | 98.8 | 59.4 | 98.7 | 97.9 | 105 | 55.3 | 89.2 | 103 | 95.8 | 106 | 24.4 | 101 | 92.5 | 111 | 70 | 102 | 132 | 
N=c1scc(-c2ccc(Cl)cc2)n1CC(=O)N1CCOCC1 | 91.3 | 108 | 84.6 | 95.8 | 75.3 | 110 | 104 | 99.3 | 6.64 | 70.9 | 106 | 95.6 | 107 | 4.13 | 86.9 | 83.2 | 94.7 | 81.8 | 105 | 85.9 | 
